Consider 13 molecules from PubChem BioAssay.

A short description of test [1]: inhibitors of TNFa-induced NFkB p65 translocation, primary screen, imaging, HUVEC, MLSMR starter and 10KST1 sets (AID 438;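 active = inhibition above 20% together with a positive visual image hit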;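 also: compound added about 3h40 before a 20 min TNFalpha stimulation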;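 as to inhibition: signal is the nuclear over cytoplasmic p65 intensity ratio per well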). To be noted: HUVEC TNFa-induced p65 nuclear translocation; cell count: measured here: nuclei count (cytotoxicity indicator), at 2.08 µM; inhibition: at 2 µM, stronger effect = higher value, 0% TNFa-plus-vehicle, 100% no-TNFa wells.
Test [2] in a line: endothelial E-selectin expression blockers – imaging, HUVEC, immunofluorescence, MLSMR starter and 10KST1 sets, primary screen (AID 487;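 active = visually confirmed hit in the image check and inhibition above 20%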;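 as to inhibition: signal is fraction of cell area covered by stained E-selectin grains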;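 as to nuclei count: 100% = median nuclei count of all wells on the same plate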). Conditions: HUVEC TNFalpha-induced E-selectin immunofluorescence imaging, at 2 µM; inhibition: stronger effect = higher value; nuclei count: measured here: cell number, toxicity.
A short description of test [3]: Primary imaging screen for DUSP6 inhibitors that restore phospho-Erk in transfected HeLa cells, chemical complementation (AID 609;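 active = compounds giving at least 50% inhibition in the cell-based MKP-3 phosphatase rescue imaging test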;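 as to inhibition: phospho-Erk level distribution per well compared with pooled transfected vehicle control wells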). Conditions: HeLa MKP-3 transfected, phospho-Erk imaging KS statistic, at 10 µM, cells stimulated with TPA for 15 min.
Test [4] deals with Dual specificity protein phosphatase 6 (Homo sapiens) (UniProt Q16828). The test is described as above. Conditions: HeLa MKP-3 transfected, phospho-Erk imaging KS statistic; at 10 µM; stronger effect = higher value; cells stimulated with TPA for 15 min.
The target in test [5] is Voltage-gated potassium channel subunit beta-2 (Rattus norvegicus) (UniProt P62483). In words: inhibitors of rat Kvbeta2 reductase activity – biochemical, NADPH fluorescence, primary screen (AID 622;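 active = fluorescence slope higher than the sample average by over 3 SD, cut at about -0.22 in these data, passing the limit was not always enough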;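 also: slope of raw intensity against log time taken from 70 to 1610 s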). Conditions: recombinant KvBeta, 4-cyanobenzaldehyde reduction, at 10 µM, stronger effect = higher value.
The target is the same in test [6]. The test is described as follows: enhancers of rat Kvbeta2 NADPH turnover – biochemical, NADPH fluorescence, primary screen (AID 623;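 active = NADPH fluorescence slope more negative than the mean of all samples by about 3 SD, 99.7% confidence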;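 also: fluorescence intensity change per second fitted from 20 to 320 s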). Conditions: Recombinant KvBeta, NADPH fluorescence decrease slope, 10 min; at 10 µM; stronger effect = lower value.
The target of test [7] is Alpha-2C adrenergic receptor (Homo sapiens) (UniProt P18825). The test is described as follows: compounds altering alpha2C-coupled GIRK flux – cell-based, HEK293 alpha2C/GIRK1/2, thallium flux, primary screen (AID 624).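 Also: slope of fluorescence ratio to pre-addition baseline per second over 15 to 24 s.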 Conditions: thallium flux BTC fluorescence, at 10 µM, actives lie on both sides.
Test [8] in a line: inhibitors of larval lipid processing in zebrafish, primary screen, whole organism, PED6 fluorescence, gall bladder and intestine (AID 686;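 active = a full or partial loss of lipid-probe fluorescence in the fish gall bladder, intestine or both, judged by eye; inactive = no fluorescence loss, or compound toxic to the fish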;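 also: larvae 5 to 7 days old with five fish per well; signal comes from phospholipase A2 cleavage of quenched PED6 carried via bile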). To be noted: Zebrafish larvae PED6 lipid processing, fluorescence scoring; screened at 20 µM (by protocol). The essentials:
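Incubation: overnight exposure of larvae to compound plus PED6 / Test system: live zebrafish larvae aged 5-7 days, whole organism / Amount: 5 larvae per well / Read-out basis: visual per-well fluorescence inhibition score / Signal: visual fluorescence microscopy scoring of gall bladder, gut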

The nature of test [9]: loss of swimming-algae plug formation – whole organism, Chlamydomonas reinhardtii, WT vs cilia-less mutant, absorbance, 96-well, primary screen (AID 463189;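 active = inhibition at or above 50% relative to wild type and mutant plate controls; inactive = inhibition below 50%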;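 also: 0% = wild type cc124 cells in DMSO and 100% = ciliumless bld1 mutant cells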). Conditions: Chlamydomonas reinhardtii gravitaxis, OD600 absorbance, 2 days; at 10 µM; stronger effect = higher value.
Setting [10] is: measured here: cell density z-score.
Setting [11] is: measured here: nuclear c-Myc green intensity z-score.
Setting [12] is: measured here: nuclear pErk red intensity z-score, stronger effect = higher value.

Structures are written as SMILES. Activity calls are given as the source filed them.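 The calls were made as follows, unless noted: active = fluorescence slope after compound addition differing from the mean of all screened samples at 99.7% confidence, in either direction; inactive = the rest.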

Sequence of Dual specificity protein phosphatase 6 (Homo sapiens) (Q16828 whole entry, looked up): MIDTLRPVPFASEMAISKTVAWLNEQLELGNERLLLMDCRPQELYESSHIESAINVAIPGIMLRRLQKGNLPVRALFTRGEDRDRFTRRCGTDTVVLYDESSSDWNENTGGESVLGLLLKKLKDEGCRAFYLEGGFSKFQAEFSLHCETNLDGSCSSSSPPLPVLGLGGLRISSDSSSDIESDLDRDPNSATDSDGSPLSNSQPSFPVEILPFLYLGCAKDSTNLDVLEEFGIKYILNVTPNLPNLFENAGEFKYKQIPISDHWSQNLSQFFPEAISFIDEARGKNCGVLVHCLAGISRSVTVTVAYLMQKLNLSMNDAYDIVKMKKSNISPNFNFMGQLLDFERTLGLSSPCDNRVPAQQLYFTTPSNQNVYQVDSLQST
Sequence of Voltage-gated potassium channel subunit beta-2 (Rattus norvegicus) (P62483 whole entry, looked up): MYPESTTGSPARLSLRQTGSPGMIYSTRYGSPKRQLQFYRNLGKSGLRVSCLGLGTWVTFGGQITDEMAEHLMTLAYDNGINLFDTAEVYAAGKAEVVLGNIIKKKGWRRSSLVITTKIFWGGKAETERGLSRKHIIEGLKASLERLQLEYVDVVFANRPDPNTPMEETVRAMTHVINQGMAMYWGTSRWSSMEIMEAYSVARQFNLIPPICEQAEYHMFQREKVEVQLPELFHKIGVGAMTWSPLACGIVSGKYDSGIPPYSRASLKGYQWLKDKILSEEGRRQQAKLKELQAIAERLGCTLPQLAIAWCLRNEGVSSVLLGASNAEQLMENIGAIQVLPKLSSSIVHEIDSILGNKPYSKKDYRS
Sequence of Alpha-2C adrenergic receptor (Homo sapiens) (P18825 whole entry, looked up): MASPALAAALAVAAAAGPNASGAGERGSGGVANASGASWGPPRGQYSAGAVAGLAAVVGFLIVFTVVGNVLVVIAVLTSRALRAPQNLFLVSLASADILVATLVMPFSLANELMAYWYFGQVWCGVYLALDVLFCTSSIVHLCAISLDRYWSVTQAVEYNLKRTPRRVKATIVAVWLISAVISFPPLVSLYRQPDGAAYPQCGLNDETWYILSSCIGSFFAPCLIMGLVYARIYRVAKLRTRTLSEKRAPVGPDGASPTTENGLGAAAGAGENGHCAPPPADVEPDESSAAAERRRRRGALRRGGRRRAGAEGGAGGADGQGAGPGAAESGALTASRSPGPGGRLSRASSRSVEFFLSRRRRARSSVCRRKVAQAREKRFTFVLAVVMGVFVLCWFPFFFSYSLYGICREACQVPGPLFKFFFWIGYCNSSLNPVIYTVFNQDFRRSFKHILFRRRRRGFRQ

On to `COc1cc(C2C3C(=O)N(c4ccccc4)C(=O)C3ON2c2ccccc2)ccc1O` (centres undefined), for which the cell count in test [1] was found to be 322. Further, the inhibition in test [1] was -4.2% (inactive); in test [2], -22.7% (inactive); in test [4], 5.42% (inactive); in test [9], -1.03% (inactive). In [2], the nuclei count was 171%. Further, the results for the z-score in test [3] (setting [10]), in test [3] (setting [11]) and in test [3] (setting [12]) were 0.353, -0.666 and -0.00927, respectively. For the same molecule, in test [5], the fluorescence slope is -0.418 (inactive). Further, the NADPH fluorescence slope in test [6] is -0.000156 (inactive). In addition, in test [7], the slope was 0.00862 (inactive). Besides, the call in test [8] was inactive.
Regarding `CC(C)Cc1nc(NCCN2CCOCC2)c(C#N)c2c1COC(C)(C)C2`, the cell count in [1] was determined as 572. Besides, the inhibition in [1] was 2.6% (inactive); in test [2], -114% (inactive); in test [4], -6.86% (inactive); in test [9], 4.53% (inactive). This molecule came in with a nuclei count in test [2] of 192%. Further, the z-score in [3] (setting [10]) is -1.39; in test [3] (setting [11]), 1.03; in test [3] (setting [12]), 0.72. Besides, the fluorescence slope in [5] is -0.302 (inactive). The NADPH fluorescence slope in [6] is 2.3e-05 (inactive). Further, the slope in [7] is 0.00502 (inactive). Moreover, in test [8], the result was inactive.
Regarding `Cn1c(=O)c2c3c(sc2n2c(SCC(N)=O)nnc12)CC(C(C)(C)C)CC3` (centres undefined), the cell count in [1] is 508. The inhibition in [1] was -9.7% (inactive); in [2], -30% (inactive); in test [4], 3.56% (inactive); in [9] it was 92.5% (active). The molecule further returned a nuclei count in [2] of 91.7%. Besides, the z-score was 1.25 in test [3] (setting [10]), -0.417 in [3] (setting [11]) and 0.675 in test [3] (setting [12]). In addition, the fluorescence slope in test [5] was -0.371 (inactive). Further, the NADPH fluorescence slope in [6] was 6.2e-07 (inactive). In addition, the slope in test [7] was 0.00521 (inactive). In addition, in test [8], the molecule was classed as inactive.
Take `CCOC(=O)c1[nH]c2ccc(Br)cc2c1NC(=O)CCN1CCN(C(=O)OCC)CC1`: in test [1], the cell count turned out to be 545. Besides, the inhibition is -23.3% (inactive) in test [1], -94.6% (inactive) in test [2], -7.86% (inactive) in test [4] and 18.6% (inactive) in test [9]. Also, the nuclei count in [2] is 158%. The z-score in [3] (setting [10]) was -0.326; in test [3] (setting [11]), -0.22; in test [3] (setting [12]), -0.0275. The fluorescence slope in test [5] is -0.522 (inactive). Further, the NADPH fluorescence slope in [6] is -4.7e-05 (inactive). Further, the slope in test [7] is 0.00482 (inactive). Moreover, the result in test [8] was inactive.
Regarding `COc1cccc(N2CCN(C3CC(=O)N(c4cccc(Cl)c4)C3=O)CC2)c1` (centres undefined), the cell count in test [1] came out at 325. In addition, the inhibition in test [1] was -2.2% (inactive); in test [2], -62.9% (inactive); in test [4] it was 3.42% (inactive); in test [9], -11.3% (inactive). Besides, the nuclei count in [2] is 80.7%. Also, the z-score in [3] (setting [10]) is -0.898; in test [3] (setting [11]) it was 1.47; in test [3] (setting [12]), -0.427. The fluorescence slope in [5] was -0.43 (inactive). Moreover, the NADPH fluorescence slope in test [6] was -0.00011 (inactive). The slope in test [7] was 0.00471 (inactive). Besides, in [8], the call was inactive.
For the molecule `O=C(O)CC(C(=O)N(c1ccccc1)c1ccccc1)N1CCOCC1` (centres undefined), in [1], the cell count was found to be 498. The inhibition in test [1] was -4.7% (inactive); in test [2] it was -103% (inactive); in test [4], -7.01% (inactive); in test [9], -20.4% (inactive). In addition, the nuclei count in test [2] is 118%. The z-score in test [3] (setting [10]) was -1.14; in test [3] (setting [11]), 0.849; in [3] (setting [12]), 1.75. In addition, in test [5], the fluorescence slope was -0.576 (inactive). In addition, in test [6], the NADPH fluorescence slope was -4e-05 (inactive). Moreover, in test [7], the slope is 0.00573 (inactive). Further, in [8], the call was inactive.
For the molecule `CNc1nc(C)c(C#N)cc1C(C)=O`, in test [1], the cell count was determined as 481. For the same molecule, the inhibition in [1] was -11.7% (inactive); in [2], 8.2% (inactive); in test [4], 5.65% (inactive); in [9], 26.6% (inactive). This molecule also came in with a nuclei count in [2] of 166%. In addition, the values for the z-score in [3] (setting [10]), in test [3] (setting [11]) and in test [3] (setting [12]) were 0.906, -0.478 and -0.65, respectively. In test [5], the fluorescence slope was -0.513 (inactive). For the same molecule, the NADPH fluorescence slope in [6] was -9.4e-05 (inactive). In test [7], the slope is 0.00563 (inactive). Further, the call in test [8] was inactive.
As for `Cc1ccc(C2CC(C(F)(F)F)n3ncc(C(N)=O)c3N2)cc1` (centres undefined), the cell count in test [1] worked out at 506. Also, the inhibition in test [1] is -1.3% (inactive); in [2], 4.8% (inactive); in [4], -7.79% (inactive); in test [9] it was 16.3% (inactive). In test [2], this molecule displayed a nuclei count of 124%. The z-score in test [3] (setting [10]) was -0.204; in test [3] (setting [11]) it was -0.144; in test [3] (setting [12]), 1.07. Further, in [5], the fluorescence slope was -0.5 (inactive). Further, in [6], the NADPH fluorescence slope is -8.2e-05 (inactive). In addition, the slope in test [7] was 0.00506 (inactive). In addition, in test [8], the result was inactive.
Turning to `CCCCCc1nc2sc3c(c2c(=O)n1N)CCC3`, the cell count in [1] came out at 632. The inhibition in [1] is -11.1% (inactive); in test [2], 46.3% (inactive); in [4], -9.7% (inactive); in [9], 68.1% (active). The molecule also had a nuclei count in [2] of 166%. For the same molecule, the z-score in test [3] (setting [10]) was -1.49; in test [3] (setting [11]) it was 2.03; in test [3] (setting [12]) it was 1.67. The fluorescence slope in [5] was -0.507 (inactive). Further, the NADPH fluorescence slope in test [6] is -0.000102 (inactive). The slope in test [7] is 0.00473 (inactive). For the same molecule, the outcome in test [8] was inactive.
In the case of `O=C1C=C(O)CC(c2ccco2)C1` (centres undefined), the cell count in test [1] is 558. Moreover, the inhibition in [1] is 5.7% (inactive); in test [2] it was -59% (inactive); in test [4] it was -6.48% (inactive); in test [9] it was -1.54% (inactive). In test [2], this molecule had a nuclei count of 82%. The z-score in test [3] (setting [10]) was 0.0297; in [3] (setting [11]), 0.982; in [3] (setting [12]), 0.298. Moreover, the fluorescence slope in [5] is -0.469 (inactive). The NADPH fluorescence slope in test [6] was -0.00033 (inactive). Moreover, the slope in test [7] is 0.00402 (inactive). Moreover, the outcome in [8] was inactive.
Take `CC1(C)Cc2c(sc3nc(SCC#N)n(C4CCCCC4)c(=O)c23)CO1`: in test [1], the cell count was determined as 633. Moreover, the inhibition in test [1] is -10.8% (inactive); in [2], 51% (inactive); in test [4], 6.04% (inactive); in [9] it was -8.06% (inactive). This molecule also returned a nuclei count in test [2] of 154%. Also, the z-score in [3] (setting [10]) was -1.73; in [3] (setting [11]), 0.192; in test [3] (setting [12]), 0.926. Moreover, in test [5], the fluorescence slope was -0.356 (inactive). The NADPH fluorescence slope in [6] was -4.5e-05 (inactive). Moreover, the slope in test [7] was 0.0054 (inactive). For the same molecule, the result in test [8] was inactive.
On to `COc1cc(-n2c3nc4ccccc4nc3c3c(=O)n(Cc4ccco4)cnc32)cc(OC)c1OC`, for which, in [1], the cell count turned out to be 308. Besides, the inhibition in test [1] was -15.2% (inactive); in test [2], -111% (inactive); in test [4] it was -3.5% (inactive); in test [9], 3.2% (inactive). In addition, the nuclei count in [2] came to 168%. In addition, the z-score in test [3] (setting [10]) is -1.73; in test [3] (setting [11]) it was 0.447; in [3] (setting [12]), 0.876. Further, the fluorescence slope in test [5] was -0.417 (inactive). The NADPH fluorescence slope in [6] was -0.000139 (inactive). The slope in test [7] was 0.00442 (inactive). Besides, the call in test [8] was inactive.
For the molecule `Cc1ccc(CC2CC(=O)N(c3ccc4c(c3)OCCO4)C2=O)cc1` (centres undefined), in test [1], the cell count was 482. For the same molecule, the inhibition in [1] was -11% (inactive); in test [2], -17.8% (inactive); in test [4] it was 15.1% (inactive); in test [9] it was 25.7% (inactive). Besides, in test [2], the nuclei count stood at 129%. Further, the z-score was 1.49 in [3] (setting [10]), -1.24 in test [3] (setting [11]) and 0.443 in test [3] (setting [12]). Also, the fluorescence slope in [5] was -0.513 (inactive). Further, in test [6], the NADPH fluorescence slope is -0.000111 (inactive). For the same molecule, the slope in test [7] was 0.00446 (inactive). In addition, the result in test [8] was inactive.
